Assay results from different studies.
Target: Serine/threonine-protein kinase SBK1 (SBK1, Homo sapiens, UniProt Q52WX2)

Structure (SMILES)	assay	conditions	remaining binding [%]
F[C@@H]1CCN(c2nccc(-c3cnn4ncccc34)n2)C1	binding	1 µM	100
CO[C@@H](C)c1c(Nc2ccc([C@H](N(C)C(=O)C3CCS(=O)(=O)CC3)C(F)(F)F)cc2)cnc2cc(Cl)nn12	cell-free assay, competition with immobilised ligand	1 µM	100
COc1ccnn2ncc(-c3ccnc(N(C)C)n3)c12	binding	1 µM	100
C[C@H](c1cccc(C#N)c1)n1cc(Cl)cc(C(N)=O)c1=N	cell-free assay, competition with immobilised ligand	1 µM	83
Cc1cnc(Nc2ccc(C(=O)N3CCC(N4CCCC4)CC3)cc2)nc1-c1cc2ccccc2s1	binding, competition with immobilised ligand	1 µM	51
CN(C)c1ncc(F)c(-c2cnn3ncccc23)n1	binding	1 µM	66
CN(C)CC#Cc1ccc(OCCCc2sc(N3CCc4cccc(C(=O)Nc5nc6ccccc6s5)c4C3)nc2C(=O)O)c(F)c1	cell-free assay, competition with immobilised ligand	1 µM	100
O=C(c1ccc(Nc2ncc(Cl)c(-c3ccc(Cl)s3)n2)cc1)N1CCC(N2CCCC2)CC1	binding, competition with immobilised ligand	1 µM	48
Cc1cc(-n2nc(Cc3cc(F)cc(C(F)(F)F)c3)nc2C)ccc1C(N)=O	cell-free assay, competition with immobilised ligand	1 µM	98
CCN1CCN(Cc2ccc(C(=O)Nc3ccc(C)c(Oc4ccc5c(c4)CC(=O)N5)c3)cc2C(F)(F)F)CC1	binding, competition with immobilised ligand	1 µM	76
CN(CCCC(F)(F)F)c1nccc(-c2cnn3ncccc23)n1	binding	1 µM	85
COc1cnc(Nc2cccc(S(N)(=O)=O)c2)nc1N1CCN(c2ccccc2)CC1	binding, competition with immobilised ligand	1 µM	96
O=C(Nc1c[nH]nc1C(=O)NC1CCNCC1)c1cc(F)cc(F)c1	binding, competition with immobilised ligand	1 µM	100
C[C@H]1CCN(c2nccc(-c3cnn4ncccc34)n2)C1	binding	1 µM	78
C[C@@H](c1ccc(-n2cnc3c(N)ncnc32)cc1)N1CCc2nn(C)c(Cc3ccccc3)c2C1=O	binding, competition with immobilised ligand	0.1 µM	69
N[C@H]1CCN(c2nccc(-c3cnn4ncccc34)n2)C1	binding	1 µM	83
COc1cnc(Nc2cccc(S(N)(=O)=O)c2)nc1N1CCN(c2ccccc2)C(=O)C1	binding, competition with immobilised ligand	1 µM	61
c1cncc(-c2cccc(Nc3nccc(NC4CCCCC4)n3)c2)c1	binding, competition with immobilised ligand	10 µM	66
CCOC(=O)c1cc2cc(-c3cc(C(=O)NCc4ccc(C(=O)O)cc4)nn3C)ccc2[nH]1	cell-free assay, competition with immobilised ligand	0.1 µM	90
CN(C)c1nccc(-c2cnn3ncccc23)n1	binding	1 µM	100
CCC(=O)N[C@H]1CC[C@@H](C(=O)N(C)c2ccc(-c3nc4ccccc4o3)cc2)C1	cell-free assay, competition with immobilised ligand	1 µM	94
O=C(NCCCN1CCOCC1)c1ccc(Nc2nccc(-c3cc4ccccc4s3)n2)cc1	binding, competition with immobilised ligand	1 µM	71
